The target of assay [1] is T1, Muscarinic acetylcholine receptor M1 (Rattus norvegicus, UniProt P08482).
T1 sequence (P08482 whole entry): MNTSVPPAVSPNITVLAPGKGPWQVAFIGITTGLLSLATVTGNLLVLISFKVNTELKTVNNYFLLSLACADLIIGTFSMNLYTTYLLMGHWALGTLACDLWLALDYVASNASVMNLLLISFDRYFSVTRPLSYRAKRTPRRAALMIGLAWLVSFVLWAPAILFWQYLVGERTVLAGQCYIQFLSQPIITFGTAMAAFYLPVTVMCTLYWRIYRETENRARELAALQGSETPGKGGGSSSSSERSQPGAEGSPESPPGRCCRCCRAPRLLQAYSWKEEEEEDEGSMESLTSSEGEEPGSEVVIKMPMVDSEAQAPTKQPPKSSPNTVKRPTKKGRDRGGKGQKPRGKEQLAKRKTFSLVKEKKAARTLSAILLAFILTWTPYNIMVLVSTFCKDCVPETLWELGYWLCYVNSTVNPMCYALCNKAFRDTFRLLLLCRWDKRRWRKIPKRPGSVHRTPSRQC
Briefly: Inhibition of binding of [3H]N-methylscopolamine to muscarinic acetylcholine receptor M1 of transfected rat A9L cells. The format is cell-based.

The target in assay [2] is T2, Muscarinic acetylcholine receptor M2 (Rattus norvegicus, UniProt P10980).
T2 sequence (P10980 whole entry): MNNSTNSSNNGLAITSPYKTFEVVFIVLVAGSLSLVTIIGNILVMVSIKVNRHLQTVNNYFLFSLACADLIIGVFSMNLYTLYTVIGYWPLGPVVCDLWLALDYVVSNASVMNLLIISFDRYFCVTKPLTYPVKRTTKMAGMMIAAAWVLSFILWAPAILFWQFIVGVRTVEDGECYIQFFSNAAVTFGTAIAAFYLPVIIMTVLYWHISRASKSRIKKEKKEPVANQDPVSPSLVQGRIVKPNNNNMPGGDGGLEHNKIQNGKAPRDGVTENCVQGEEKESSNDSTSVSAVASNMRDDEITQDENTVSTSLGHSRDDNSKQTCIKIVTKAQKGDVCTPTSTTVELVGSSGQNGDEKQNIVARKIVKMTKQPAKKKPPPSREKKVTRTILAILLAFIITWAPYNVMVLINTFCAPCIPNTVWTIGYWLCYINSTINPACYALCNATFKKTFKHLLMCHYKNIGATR
Briefly: Inhibition of binding of [3H]N-methylscopolamine to muscarinic acetylcholine receptor M2 of rat heart tissue membrane. The format is tissue-based. The essentials:
(§1)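 Rat heart membranes (150–300 μg protein) incubated 90 min at 37 °C in DMEM-Hepes with 0.5 nM [3H]NMS and varied unlabeled analogue concentrations. Bound radioligand collected by rapid GF/B filtration, washed with ice-cold 0.9% NaCl, and scintillation counted. Nonspecific binding with 1 μM atropine subtracted. Ki values come from one to three determinations, each in triplicate.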

The target in assay [3] is Muscarinic acetylcholine receptor M3 (Rattus norvegicus, UniProt P08483). The experiment in a line: Inhibition of binding of [3H]N-methylscopolamine to muscarinic acetylcholine receptor M3 of transfected rat A9L cells. The format is cell-based.
Sequence of Muscarinic acetylcholine receptor M3 (P08483 whole entry): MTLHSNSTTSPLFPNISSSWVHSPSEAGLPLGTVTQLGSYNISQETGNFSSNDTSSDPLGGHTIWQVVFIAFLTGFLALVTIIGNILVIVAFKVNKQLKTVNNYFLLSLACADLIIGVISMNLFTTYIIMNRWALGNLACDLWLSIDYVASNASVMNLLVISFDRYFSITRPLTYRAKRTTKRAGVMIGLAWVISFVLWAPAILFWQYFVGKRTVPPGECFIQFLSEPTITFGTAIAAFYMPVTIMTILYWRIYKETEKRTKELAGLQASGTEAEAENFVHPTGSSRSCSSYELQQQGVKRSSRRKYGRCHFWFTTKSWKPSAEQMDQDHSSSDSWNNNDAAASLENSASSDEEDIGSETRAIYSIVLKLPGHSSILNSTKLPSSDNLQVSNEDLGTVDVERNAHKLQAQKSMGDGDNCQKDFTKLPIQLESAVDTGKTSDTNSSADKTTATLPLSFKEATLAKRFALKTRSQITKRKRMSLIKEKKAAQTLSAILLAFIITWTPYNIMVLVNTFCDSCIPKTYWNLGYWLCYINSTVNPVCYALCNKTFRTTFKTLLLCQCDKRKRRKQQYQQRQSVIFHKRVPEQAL
The target in assay [4] is T3, Muscarinic acetylcholine receptor M4 (Rattus norvegicus, UniProt P08485).
T3 sequence (P08485 whole entry): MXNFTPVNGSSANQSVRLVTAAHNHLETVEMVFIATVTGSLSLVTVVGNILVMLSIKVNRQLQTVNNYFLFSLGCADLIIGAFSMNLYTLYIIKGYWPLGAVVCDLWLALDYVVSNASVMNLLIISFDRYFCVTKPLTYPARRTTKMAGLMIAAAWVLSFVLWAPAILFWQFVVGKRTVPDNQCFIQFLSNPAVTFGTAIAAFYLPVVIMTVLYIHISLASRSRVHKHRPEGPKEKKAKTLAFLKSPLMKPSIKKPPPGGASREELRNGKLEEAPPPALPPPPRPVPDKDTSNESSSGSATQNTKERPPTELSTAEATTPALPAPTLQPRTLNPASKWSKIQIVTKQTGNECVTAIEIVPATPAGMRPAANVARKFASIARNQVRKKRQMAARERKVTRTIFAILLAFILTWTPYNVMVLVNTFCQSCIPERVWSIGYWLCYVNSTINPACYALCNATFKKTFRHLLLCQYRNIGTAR
The experiment in a line: Inhibition of binding of [3H]N-Methyl-scopolamine to muscarinic acetylcholine receptor M4 of rat […] NG108-15 cells. Type of assay: cell-based.

Assay [5] has as its target T1, Muscarinic acetylcholine receptor M1. The experiment in a line: Inhibition of binding of [3H]N-Methyl-scopolamine to Muscarinic acetylcholine receptor M1 of transfected A9L cells. The format is cell-based. The method, boiled down:
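Confluent A9L (transfected m1/m3) or NG108-15 (m4) cultures were lysed in 2 mM Tris-HCl pH 7.1/1 mM EDTA, 30 min, 2 °C, then homogenized. Crude membranes were spun at 50000g. Membranes (150–300 μg protein) were incubated with 0.5 nM [3H]NMS and varied analogue in DMEM-Hepes for 90 min at 37 °C, then filtered. Nonspecific binding was set with 1 μM atropine. Ki values are from 1–3 triplicate determinations.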

The target of assay [6] is T2, Muscarinic acetylcholine receptor M2. The experiment in a line: Inhibition of binding of [3H]N-Methyl-scopolamine to Muscarinic acetylcholine receptor M2 of rat heart tissue membranes. Type of assay: cell membranes, Membrane. The method, boiled down: as §1

Bounds are passed on as bounds.

Consider `NCCCCCN1CCN(CC(=O)N2c3ccccc3C(=O)Nc3cccnc32)CC1`, for which the values for the Ki in assay [1] and in assay [2] were 1170 nM and 5890 nM, respectively.
For `CSc1ccc2c(c1)C(=O)Nc1cccnc1N2C(=O)CN1CCN(C)CC1`, the results for the Ki in assay [1], in assay [2] and in assay [3] were 4660 nM, 11000 nM and 3620 nM, respectively.
Take `NCCCC(=O)NCCN1CCN(CC(=O)N2c3ccccc3C(=O)Nc3cccnc32)CC1`: the Ki in assay [1] is 9530 nM; in assay [2] it was 6340 nM; in assay [3], 11500 nM.
As for `CS(=O)(=O)N1CCN(CC(=O)N2c3ccccc3C(=O)Nc3cccnc32)CC1`, the inhibition constant (Ki) in assay [1], in assay [4], in assay [2] and in assay [3] was over 100000 nM in each case.
Turning to `CC(=O)N1CCN(CC(=O)N2c3ccccc3C(=O)Nc3cccnc32)CC1`, the Ki in assay [1], in assay [4], in assay [2] and in assay [3] was over 100000 nM each time.
With `CC(C)(C)OC(=O)NCCCCCCN1CCN(CC(=O)N2c3ccccc3C(=O)Nc3cccnc32)CC1`, the inhibition constant Ki in assay [1] is 37.1 nM; in assay [4] it was 23.2 nM; in assay [2] it was 21.4 nM; in assay [3], 46 nM.
As for `CC(C)(C)OC(=O)NCCNC(=O)c1ccc(CN2CCN(CC(=O)N3c4ccccc4C(=O)Nc4cccnc43)CC2)cc1`, the affinity in assay [2], expressed as Ki, was 2500 nM.
As to `O=C1Nc2cccnc2N(C(=O)CN2CCN(CCCCN3C(=O)c4ccccc4C3=O)CC2)c2ccccc21`, the Ki in assay [1] worked out at 170 nM; in assay [4], 210 nM; in assay [2], 89 nM; in assay [3], 120 nM.
As to `NCCCCCCCCCN1CCN(CC(=O)N2c3ccccc3C(=O)Nc3cccnc32)CC1`, the inhibition constant Ki in assay [5] and in assay [6] was 24 nM throughout.
Consider `CN1CCN(CC(=O)N2c3ccc(S(N)(=O)=O)cc3C(=O)Nc3cccnc32)CC1`, for which the Ki in assay [1], in assay [2] and in assay [3] was over 30000 nM throughout.
`NCCCCCCN1CCN(CC(=O)N2c3ccccc3C(=O)Nc3cccnc32)CC1`: the figures for the Ki in assay [1] and in assay [2] were 1310 nM and 1340 nM, respectively.
Consider `NCCNC(=O)c1ccc(CN2CCN(CC(=O)N3c4ccccc4C(=O)Nc4cccnc43)CC2)cc1`, for which the Ki worked out at 1390 nM in assay [1], 1040 nM in assay [4], 960 nM in assay [2] and 3650 nM in assay [3].
Regarding `C#CCN1CCN(CC(=O)N2c3ccccc3C(=O)Nc3cccnc32)CC1`, the Ki in assay [1] was 1670 nM; in assay [2], 1370 nM.
Turning to `O=C1Nc2cccnc2N(C(=O)CN2CCN(CCCCCN3C(=O)c4ccccc4C3=O)CC2)c2ccccc21`, the Ki in assay [1] was 60 nM; in assay [2], 20 nM.
Regarding `NCCCCCCCCN1CCN(CC(=O)N2c3ccccc3C(=O)Nc3cccnc32)CC1`, the inhibition constant (Ki) in assay [5] came out at 20 nM; in assay [6], 26 nM.
Turning to `CN1CCN(CC(=O)N2c3ccc(S(=O)(=O)NCCNC(=O)OC(C)(C)C)cc3C(=O)Nc3cccnc32)CC1`, the Ki in assay [1] and in assay [3] was over 30000 nM throughout.
As to `NCCCN1CCN(CC(=O)N2c3ccccc3C(=O)Nc3cccnc32)CC1`, the results for the Ki in assay [1] and in assay [2] were 3870 nM and 5120 nM, respectively.
As to `O=C1Nc2cccnc2N(C(=O)CN2CCN(CCO)CC2)c2ccccc21`, the results for the inhibitory constant (Ki) in assay [1], in assay [2] and in assay [3] were 5800 nM, 3200 nM and 9500 nM, respectively.
For the molecule `O=C1Nc2cccnc2N(C(=O)CN2CCN(C(=S)Nc3ccccc3)CC2)c2ccccc21`, the inhibition constant (Ki) in assay [1], in assay [4], in assay [2] and in assay [3] was over 100000 nM in each case.
On to `CC(C)(C)OC(=O)NCCCC(=O)NCCN1CCN(CC(=O)N2c3ccccc3C(=O)Nc3cccnc32)CC1`, for which the figures for the inhibitory constant (Ki) in assay [1], in assay [2] and in assay [3] were 4800 nM, 3340 nM and 4100 nM, respectively.
As to `CC(=O)NCCC(=O)NCCN1CCN(CC(=O)N2c3ccccc3C(=O)Nc3cccnc32)CC1`, the Ki in assay [1] is 39400 nM; in assay [2] it was 34500 nM; in assay [3] it was over 100000 nM.
For the molecule `CC(=O)NCCCC(=O)NCCN1CCN(CC(=O)N2c3ccccc3C(=O)Nc3cccnc32)CC1`, the figures for the Ki in assay [1], in assay [2] and in assay [3] were 9650 nM, 8820 nM and 10800 nM, respectively.
As to `O=C1Nc2cccnc2N(C(=O)CN2CCN(Cc3ccccc3)CC2)c2ccccc21`, the Ki in assay [1] was found to be 330 nM; in assay [4] it was 220 nM; in assay [2], 240 nM; in assay [3] it was 240 nM.
On to `CC(=O)NCCCCCCCCCN1CCN(CC(=O)N2c3ccccc3C(=O)Nc3cccnc32)CC1`, for which the inhibitory constant (Ki) in assay [5] was 52 nM; in assay [6], 50 nM.
Turning to `COc1ccccc1CNCCCCCCCCCCN1CCN(CC(=O)N2c3ccccc3C(=O)Nc3cccnc32)CC1`, the Ki in assay [5] is 3.3 nM; in assay [6], 22 nM.
For `CC(=O)NCCNS(=O)(=O)c1ccc2c(c1)C(=O)Nc1cccnc1N2C(=O)CN1CCN(C)CC1`, the Ki in assay [1] and in assay [3] was over 30000 nM throughout.
Consider `O=C1Nc2cccnc2N(C(=O)CN2CCN(C(=O)c3ccccc3)CC2)c2ccccc21`, for which the Ki in assay [1], in assay [4], in assay [2] and in assay [3] was over 100000 nM each time.
In the case of `NCCN1CCN(CC(=O)N2c3ccccc3C(=O)Nc3cccnc32)CC1`, the Ki was 1190 nM in assay [1], 2840 nM in assay [4], 3040 nM in assay [2] and 1970 nM in assay [3].
Turning to `CN1CCN(CC(=O)N2c3ccc(S(=O)(=O)NCCN)cc3C(=O)Nc3cccnc32)CC1`, the inhibition constant Ki in assay [1] and in assay [3] was over 30000 nM in each case.
On to `NCCC(=O)NCCN1CCN(CC(=O)N2c3ccccc3C(=O)Nc3cccnc32)CC1`, for which the Ki in assay [1] is 4340 nM; in assay [2], 5840 nM; in assay [3], 6650 nM.
For the molecule `CN1CCN(CC(=O)N2c3cc(CO)ccc3C(=O)Nc3cccnc32)CC1`, the Ki in assay [1] and in assay [3] was 4400 nM throughout.
Take `CC(C)(C)OC(=O)NCCCCNC(=O)c1ccc(CN2CCN(CC(=O)N3c4ccccc4C(=O)Nc4cccnc43)CC2)cc1`: the Ki was 1680 nM in assay [1], 1090 nM in assay [2] and 3470 nM in assay [3].
For `O=C1Nc2cccnc2N(C(=O)CN2CCN(CCCN3C(=O)c4ccccc4C3=O)CC2)c2ccccc21`, the figures for the inhibitory constant (Ki) in assay [1] and in assay [2] were 1810 nM and 840 nM, respectively.
In the case of `NCCCCN1CCN(CC(=O)N2c3ccccc3C(=O)Nc3cccnc32)CC1`, the Ki in assay [1] was 3080 nM; in assay [2], 1740 nM.
On to `CC(=O)NCCN1CCN(CC(=O)N2c3ccccc3C(=O)Nc3cccnc32)CC1`, for which the inhibitory constant (Ki) in assay [1] turned out to be 670 nM; in assay [4], 2570 nM; in assay [2] it was 2520 nM; in assay [3], 970 nM.
Regarding `CC(C)(C)OC(=O)NCCC(=O)NCCN1CCN(CC(=O)N2c3ccccc3C(=O)Nc3cccnc32)CC1`, the Ki in assay [1] worked out at 13300 nM; in assay [2], 6060 nM; in assay [3], 6190 nM.
In the case of `Cc1scc2c1N(C(=O)CN1CCN(C)CC1)c1ccccc1NC2=O` [TELENZEPINE], the Ki in assay [1] came to 1.8 nM; in assay [4] it was 17.4 nM; in assay [2], 50.3 nM; in assay [3], 6.9 nM.

One may read the Ki as a measure of affinity in units of concentration, obtained from inhibition or displacement.

These data come from ChEMBL document CHEMBL1125581 (J Med Chem, 1991).
